Like-named read-outs stand apart in the source and are kept apart here.

The subject of series [1] is HIV. To be noted: once-daily, cited from earlier work.
Series [2] has as its system HIV. The conditions noted are these: mostly PI-experienced, aged 6 to 17 years; time to loss of virologic response; cited from earlier work.
The test system of series [3] is HIV-1. To be noted: ITT (missing = failure), cited from earlier work.
Series [4] in a line: Steady-state plasma APV/RTV/FPV pharmacokinetics in HIV-1-infected children. The class given is in vivo. Put shortly:
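Dosing used FPV 50 mg/mL oral suspension or 700 mg tablets (≥39 kg), with RTV 80 mg/mL solution or 100 mg capsules (≥33 kg). At week 2, intensive sampling was taken at 0, 1, 2, 4, 6, 8 and 12 h postdose, plus predose samples every 4–12 weeks. Noncompartmental AUC(0–τ), Cmax, Cτ and CL/F were calculated; actual dose had to be within 10% of nominal. Log-transformed mixed-effect ANOVA gave geometric LS mean ratios (90% CI) versus historical healthy adults on FPV 1400 mg BID (n=190) or FPV/RTV 700/100 mg BID (n=159).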

Series [5] can be described thus: Safety: adverse events, laboratory abnormalities, growth. The class given is in vivo, HIV-1–infected children. The conditions noted are these: for subjects with at least 1 drug-related AE: 2- to <6-year olds (FPV/RTV 2/19; FPV 12/20); for change in median height and weight Z scores: week 48; for subjects with an AE leading to permanent discontinuation of study drug and withdrawal from the study: whole treatment group; for subjects reporting AEs: whole treatment group (FPV 19/20; FPV/RTV 83/89); for subjects with at least 1 drug-related grade 2–4 AE: whole treatment group (FPV/RTV 10/89; FPV 2/20). Put shortly:
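AEs, growth parameters, hematology and clinical chemistry including a lipid panel were assessed every 4–12 weeks, with follow-up 4 weeks after withdrawal. Severity was graded by the DAIDS Toxicity Table (2004). All study drug was stopped for grade 3/4 AE or toxicity unless clearly unrelated.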

The test system of series [6] is HIV-1. The series is described as follows: Antiviral response: plasma HIV-1 RNA <400 copies/mL, ITT. It is filed as in vivo, HIV-1–infected children. Summed up:
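Children aged 2–18 years received twice-daily FPV ± RTV plus 2 or 3 active NRTIs, with plasma HIV-1 RNA measured every 4–12 weeks. The ITT (exposed) population was all subjects with ≥1 documented dose. In the snapshot analysis, response at each visit was taken from the last HIV-1 RNA within the visit window. Missing data counted as nonresponse, as did switching or adding background ART, unless toxicity-driven before week 2.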

In another series the test system is CD4+ cell. In words: CD4+ cell response. It is filed as in vivo, HIV-1–infected children. To be noted: week 48; for median CD4+ cell count change from baseline / median percentage CD4+ cell count change from baseline: whole treatment group. Summed up:
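Lymphocyte subsets were monitored every 4–12 weeks in children given twice-daily FPV ± RTV with an NRTI background, with visits at weeks 2, 4, 8, 12, 16, 24, 36 and 48. CD4+ cell count and CD4+ percentage at week 48 were expressed as change from baseline and summarized as medians.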

The conditions of series [7]: study APV20003, cited from earlier work.
[8] abbreviates: 2- to <6-year olds (FPV 10/20, all grade 1; FPV/RTV 1/19, grade 2).

As to `COC(=O)N[C@H](C(=O)N[C@@H](Cc1ccccc1)[C@@H](O)CN(Cc1ccc(-c2ccccn2)cc1)NC(=O)[C@@H](NC(=O)OC)C(C)(C)C)C(C)(C)C` [RTV-boosted atazanavir, atazanavir], the “response rate for HIV RNA <400 copies/mL at week 48” value in the series on HIV [1] (ART-experienced 6- to <18-year olds (8/25)) was 32%; in the series with HIV [1] (ART-naïve 6- to <18-year olds (14/16)), 88%.

`CC(C)CN(C[C@@H](O)[C@H](Cc1ccccc1)NC(=O)O[C@H]1CO[C@H]2OCC[C@H]21)S(=O)(=O)c1ccc(N)cc1` [RTV-boosted darunavir, darunavir]: in the series with HIV [2], the “children achieving a viral load of <400 copies/mL at week 48” value was 59%.

For the molecule lopinavir (LPV)/RTV [LPV/RTV], the “subjects with HIV-1 RNA <400 copies/mL after 48 weeks” value in the series with HIV-1 [3] (ART-naïve) is 88%; with HIV-1 [3] (PI-experienced/NRTI-experienced) it was 58%; with HIV-1 [3] (PI-naïve/NRTI-experienced) it was 84%.

Take `CC(C)c1nc(CN(C)C(=O)N[C@H](C(=O)N[C@@H](Cc2ccccc2)C[C@H](O)[C@H](Cc2ccccc2)NC(=O)OCc2cncs2)C(C)C)cs1` [RTV, ritonavir]: the “plasma RTV Cτ” value in series [4] (RTV 3 mg/kg BID in combination with FPV, across the age groups) is “higher”.

For fosamprenavir/ritonavir [FPV/RTV], in series [4] (FPV/RTV 15/3 mg/kg BID, 6- to <12-year olds and 12- to 18-year olds), the “APV AUC(0–τ) and Cmax compared with adults receiving FPV/RTV 700/100 mg BID” value is recorded as “lower”. For the same molecule, the “higher plasma APV AUC(0–τ), Cmax and Cτ values than historical adults receiving FPV/RTV 700/100 mg BID” value in series [4] (FPV/RTV 23/3 mg/kg BID, 2- to <6-year olds) is “approximately 50%”. Further, the “plasma APV exposures compared with the historical adult population” value in series [4] (FPV/RTV 700/100 mg BID, 12- to 18-year-old subjects ≥39 kg) was “similar”. Also, the “incidence of drug-related vomiting” value in series [5] (setting [8]) was found to be 5%; in series [5] (6- to <12-year olds (9/30; 7 grade 1 and 2 grade 2)), 30%; in series [5] (12- to 18-year olds (3/40, all grade 1)) it was 8%. The “subjects with at least 1 drug-related AE” value in series [5] is given as 11%. Also, the “subjects with drug-related AEs” value in series [5] (6- to <12-year olds (13/30)) was 43%; in series [5] (12- to 18-year olds (15/40)), 38%. Also, the “AEs leading to permanent discontinuation of study drug” value was found to be 1 in series [5] (6- to <12-year olds (hypertriglyceridemia)); 2 in series [5] (12- to 18-year olds (adverse drug reaction and pyelonephritis)). Also, the “grade 3/4 hypertriglyceridemia” value in series [5] (FPV/RTV group) is given as “no reports”. Moreover, the “grade 2–4 diarrhea” value in series [5] (FPV/RTV group (2/89)) is 2%. The “grade 3 increases in total cholesterol” value in series [5] (FPV/RTV group (2 subjects)) came out at 5%. Also, in series [5] (FPV/RTV group (3/89)), the “grade 2–4 vomiting” value turned out to be 3%. The “grade 3 increases in low density lipoprotein cholesterol” value in series [5] (FPV/RTV group (4 subjects)) is reported as 9%. The molecule also showed a drug-related nausea in series [5] (adolescent group (6/40)) of 15%. In series [5] (adolescent group (7/40)), this molecule came in with a drug-related diarrhea of 18%. Also, the “change in median height and weight Z scores” value in series [5] is listed as “Small increases”. Moreover, in series [5], the “subjects with an AE leading to permanent discontinuation of study drug and withdrawal from the study” value is given as “Four”. Besides, the “subjects reporting AEs” value in series [5] is 93%. The “subjects with at least 1 drug-related grade 2–4 AE” value in series [5] is 11%. The “subjects with HIV-1 RNA <400 copies/mL at week 48” value (“subjects … at week 48” below) came to 74% with HIV-1 [6] (2- to <6-year olds (14/19)); 53% with HIV-1 [6] (6- to <12-year-old (16/30)); 63% with HIV-1 [6] (12- to 18-year-old (25/40)); 83% in the series on HIV-1 [6] (ART-naïve subjects, snapshot analysis); 48% with HIV-1 [6] (PI-experienced subjects, snapshot analysis); 65% in the series on HIV-1 [6] (PI-naïve/NRTI-experienced subjects, snapshot analysis). Moreover, the “subjects … at week 48” value in the series with HIV-1 [6] (range across age groups, intent-to-treat [exposed], snapshot analysis) is 53–74%. Further, the “median CD4+ cell count change” value is 174 cells/mm^3 in the series on CD4+ cell (2- to <6-year olds), 210 cells/mm^3 with CD4+ cell (6- to <12-year olds) and 140 cells/mm^3 in the series on CD4+ cell (12- to 18-year olds). The “percentage CD4+ cell count change” value with CD4+ cell (2- to <6-year olds) is 10%; in the series on CD4+ cell (6- to <12-year olds) it was 7%; in the series on CD4+ cell (12- to 18-year olds) it was 7%. In the series with CD4+ cell, the “median CD4+ cell count change from baseline” value is on record as 190 cells/mm^3. In addition, the “median percentage CD4+ cell count change from baseline” value in the series on CD4+ cell came to 8%. Besides, the “lower APV exposure than adults receiving FPV/RTV 1400/200 mg QD” value in series [7] (2- to <6-year-old children, FPV/RTV 30/6 mg/kg QD) is given as ~ 28%.

In the case of `CC(C)CN(C[C@@H](OP(=O)(O)O)[C@H](Cc1ccccc1)NC(=O)O[C@H]1CCOC1)S(=O)(=O)c1ccc(N)cc1` [FPV, Fosamprenavir], in series [4] (30 mg/kg twice-daily, 2- to <6-year olds), the “plasma amprenavir exposures compared with 1400 mg twice-daily in adults” value was “higher”. Besides, the “samples with undetectable plasma FPV prodrug concentrations” value in series [4] (plasma) is 98%. Moreover, the “incidence of drug-related vomiting” value in series [5] (setting [8]) is reported as 50%. Besides, in series [5], the “subjects with at least 1 drug-related AE” value came out at 60%; the “change in median height and weight Z scores” value was “Small increases”; the “subjects with an AE leading to permanent discontinuation of study drug and withdrawal from the study” value was “none”; the “subjects reporting AEs” value is listed as 95%. The “subjects with at least 1 drug-related grade 2–4 AE” value in series [5] was 10%. In series [5] (FPV group), the “grade 3/4 hypertriglyceridemia, raised total cholesterol or raised low density lipoprotein cholesterol” value is listed as “no grade 3/4 reports”. For the same molecule, the “subjects … at week 48” value with HIV-1 [6] (FPV treatment group (PI-naïve, 2 to <6 yr), snapshot analysis) came out at 60%. In addition, in the series with CD4+ cell, the “median CD4+ cell count change from baseline” value is 340 cells/mm^3 and the “median percentage CD4+ cell count change from baseline” value was determined as 8%. For the same molecule, the “APV exposures compared with adults receiving FPV/RTV 1400/200 mg QD” value in series [7] (6- to 18-year-old children, 30/6 mg/kg QD) is reported as “comparable”.
